Assay results: publication PMC4369925 (Current molecular medicine, 2014)
Residues, ends and D or L forms follow the SMILES beside them.

Key:
[1] = target: T1, rPRCP1 (Homo sapiens, UniProt P42785); assay: Peptide inhibition of rPRCP1 hydrolysis of APpNA; format: biochemical
T1 sequence (P42785 46-496): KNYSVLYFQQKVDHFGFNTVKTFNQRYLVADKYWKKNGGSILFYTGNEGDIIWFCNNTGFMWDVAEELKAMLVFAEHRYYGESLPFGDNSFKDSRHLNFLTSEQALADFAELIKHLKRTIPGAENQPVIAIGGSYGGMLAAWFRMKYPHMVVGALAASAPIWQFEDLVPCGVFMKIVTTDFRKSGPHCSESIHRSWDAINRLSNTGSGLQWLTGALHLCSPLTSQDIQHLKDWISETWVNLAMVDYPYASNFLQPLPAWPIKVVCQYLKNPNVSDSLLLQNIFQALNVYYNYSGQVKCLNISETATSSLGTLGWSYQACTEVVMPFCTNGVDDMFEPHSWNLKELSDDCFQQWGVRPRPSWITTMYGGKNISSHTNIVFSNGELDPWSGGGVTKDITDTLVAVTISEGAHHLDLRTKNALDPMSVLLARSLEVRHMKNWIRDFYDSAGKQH
Method in brief: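 Recombinant PRCP1 hydrolysis of APpNA was measured at 37°C with sub-saturating substrate relative to Km. The initial hydrolysis rate was read at 405 nm in triplicate. Percent inhibition = [1 − (sample − blank)/(total − blank)] × 100, and IC50 and inhibition type were derived from it.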

[2] = target: T1, rPRCP1; assay: Hydrolysis of X-Pro-pNA chromogenic substrates by rPRCP1; format: biochemical; conditions: for ratio of Km to the Km of GPpNA: rPRCP1, X-Pro-pNA, 37°C 1 h, 405 nm, ratio <1 more selective than GPpNA
Method in brief: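 Recombinant PRCP1 was expressed in Schneider 2 cells. Increasing concentrations of X-Pro-pNA substrates were incubated with it in HEPES-carbonated buffer (pH 7.1, 2 mM CaCl2, 1 mM MgCl2, 0.1% gelatin) at 37°C for 1 h in the dark; two substrates needed 24 h. pNA release was read at 405 nm. Runs were in duplicate, at least 3 times, and data were fit to Michaelis–Menten.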

[3] = test system: rPRCP activation of PK; assay: rPRCP activation of PK bound to HK on microtiter plate; format: biochemical, human; conditions: rPRCP 3 μg, HK-coated plate, 1 h
Method in brief: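 Plasma PK, wild-type rPK or mutant rPKs (25 nM) were added to HK-coated microtiter wells with or without recombinant PRCP in HEPES-carbonate buffer pH 7.1 for 1 h at 37°C. Some wells also received a peptide blocking PK–HK binding (0.1 mM). S2302 (0.5 mM) was then added for 1 h at 37°C and read at 405 nm; three experiments.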

[4] = test system: PRCP1-dependent PK activation on HPAEC; assay: PRCP1-dependent PK activation; format: cell-based, human; conditions: 25 nM rPK + 25 nM HK on HPAEC
[5] = test system: plasma kallikrein; assay: Autoactivation of human plasma PK with rPKs, fluid-phase assay; format: biochemical; conditions: 1 h
Method in brief: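 Recombinant PK was expressed in stably transfected HEK cells in serum-free conditioned medium, purified by S-Sepharose cation exchange (pH 5.2, NaCl gradient) and dialysed into TBS pH 7.4. Plasma PK and rPKs, 25 nM each, were incubated in triplicate for 1 h at 37°C. […], kallikrein was assayed with or without a kallikrein inhibitor using 0.5 mM S2302 for 1 h at 37°C, read at 405 nm.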

CSCC[C@H](NC(=O)[C@H](CCC(N)=O)NC(=O)[C@H](C)NC(=O)[C@H](CCCCN)NC(=O)CNC(=O)[C@@H](N)CC(=O)O)C(=O)N[C@@H](CCC(N)=O)C(=O)N[C@@H](CO)C(=O)N1CCC[C@H]1C(=O)N[C@@H](C)C(=O)O [DGK10] (H-DGKAQMQSPA-OH)
IC50 [1]: 600 µM

Ala-Pro-paranitroanilide [APpNA, reference compound]
ratio of Km to the Km of GPpNA [2]: 0.4

wild type rPK: recombinant wild type human prekallikrein
degree of activation by rPRCP relative to wild type plasma PK ([3]; 25 nM PK): about 66%
activation to plasma kallikrein on HPAEC (in words) [4]: less than half

rPK^P637A: recombinant PK, C-terminal Pro-Ala replaced by Ala-Ala
activability by rPRCP (in words) ([3]; 25 nM rPK): significantly more activable by rPRCP than wild type rPK
autoactivation of plasma PK (in words) ([5]; plasma PK 25 nM + rPK 25 nM, S2302): lower threshold for autoactivation

Cc1cc(Oc2nc(Oc3cccc(C(=N)N)c3)c(F)c(NC(C)CCc3ccccc3)c2F)c(C(=O)O)cc1N(C)C (centres unmarked) [PF048, reference compound]
block of autoactivation of PK (in words) ([5]; 100 nM inhibitor, plasma PK 25 nM + rPK mutants 25 nM): block

Ser-Pro-paranitroanilide [SPpNA]
product turnover (kcat) compared with APpNA and GPpNA ([2]; rPRCP1, Michaelis-Menten fit): not significantly different
ratio of Km to the Km of GPpNA [2]: 0.23
catalytic efficiency (kcat/Km), times higher than GPpNA ([2]; rPRCP hydrolysis): 6-7 times
catalytic efficiency (kcat/Km), fold higher than APpNA ([2]; rPRCP hydrolysis, printed as 'at least'): 2-3 fold
